The text below walks through data of the EternaBench riboswitch data.

The test system of this series is MS2 coat protein. The series is described as follows: apparent Kd, MS2 coat protein; higher = weaker binding; RNA-MaP array; FMN 200 µM where present. The gist of the method:
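Binding was read on Illumina sequencing-chip clusters where stalled E. coli RNA polymerase had transcribed each design. A titration of SNAP-549-labelled MS2 coat protein began at 0.7 or 1.5 nM and doubled to 3 µM, once without ligand and once with constant ligand, in 100 mM Tris-HCl pH 7.5, 80 mM KCl, 4 mM MgCl2, BSA, DTT, yeast tRNA and Tween-20. The apparent Kd is the median of filtered per-cluster binding-curve fits, based on green signal normalised to red-channel RNA signal and control-cluster median Fmax.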

The mark [1] stands for this setting: designed as: OFF switch for flavin mononucleotide, no ligand.
Where [2] appears, read: ligand present: flavin mononucleotide, designed as: OFF switch for flavin mononucleotide.
Setting [3] is: designed as: ON switch for flavin mononucleotide, no ligand.
[4] abbreviates: ligand present: flavin mononucleotide, designed as: ON switch for flavin mononucleotide.

By apparent Kd is commonly meant a dissociation constant that holds for the conditions of the assay. Regarding “CUCUUUUAAGGAUAUACAUGAGGAUCACCCAUGUGCAUAGGUAUGUCCGGGUCCUGGAGUAGAAGGUGGGACGG”, the “apparent Kd” value under setting [1] was 70.3 nM and the “apparent Kd” value under setting [2] was determined as 58.4 nM.

Turning to “CUCAGCUCGUCAGGAUAUACGUCACUGCUUCGGCAGUGUGGUAAGAUCACAUGAGGAUCACCCAUGUAGAAGGGACGAGCUGAG”, the “apparent Kd” value reads like this: under setting [1], 11.5 nM; under setting [2], 245 nM.

Take “ACAAAUGGAGGAUAUACAUGAGGAUCACCCAUGUUUAUCCUACAUGUGUGAUAAUAAUGUAGAAGGCCAUUUGA”: the “apparent Kd” value was 19.7 nM under setting [1] and 13.2 nM under setting [2].

Turning to “GGUCCGCACUAGAAGGGUGACAUGAGGAUCACCCAUGUGCACUUCCGCUCUUAGCGGAAAGUGCCACAGGAUAUAGUGUGGAUU”, the “apparent Kd” value reads like this: under setting [3], 80.6 nM; under setting [4], 20.3 nM.

Consider “AUUAUAUAGAAAGGAUAUAGAAUAUUAUUUUAACAUGAGGAUCACCCAUGUAACCUUAUGUGUAGCUAGAAGGUUCAUUUAUUA”, for which the “apparent Kd” value under setting [1] was found to be 61.8 nM and the “apparent Kd” value under setting [2] came to 78.1 nM.

For the sequence “GGGAUUAAGGCAGGAUAUCCGGGUUGGCCUCGACAUGAGGAUCACCCAUGUGGAGAAGGGCCGACUGCUCGAAAGGCGGUCAAG”, the “apparent Kd” value by setting is: under setting [1], 214 nM; under setting [2], 67.4 nM.

For the sequence “GGAGCUCUCAUUAACAUGAGGAUCACCCAUGUCAAAAGACAUGAGGAUAUGGAUCCUAAUUGGAUCCAGAAGGCAUGGAGCUCC”, the “apparent Kd” value is 1070 nM under setting [3] and 54.3 nM under setting [4].

Turning to “ACAUGACAUGAGGAUCACCCAUGUGAGGAUAUGCGAAAAAAAAAAAAAAAAAAAAAAAGCAGAAGGCACAAAAA”, the “apparent Kd” value is, setting by setting: under setting [1], 180 nM; under setting [2], 280 nM.

For the sequence “GUUGCGUUUGUGAGGAUAUGCUGGUCCUUGGUUCGGCAGAAGGCACAUGAGGAUCACCCAUGUGGUGUCGUUCC”, the “apparent Kd” value under setting [1] came out at 14.2 nM and the “apparent Kd” value under setting [2] stood at 22.4 nM.

Consider “GAAUUAAUGAUCCAAUUUUACAACAUGAGGAUCACCCAUGUGCAGGAUAUCGUGUGUUUUAUAUUCGAGAAGGGCAAAUACAUU”, for which the “apparent Kd” value under setting [1] was determined as 161 nM and the “apparent Kd” value under setting [2] amounted to 287 nM.

Take “CGUGCAAAUGUAGGAUAUGGUUAUCUAUGUCUAGUUACUAGACAUAGAUAACCAGAAGGACAUGAGGAUCACCCAUGUAGCACG”: the “apparent Kd” value was 6.7 nM under setting [1] and 21.6 nM under setting [2].

With “ACUGCCCGAGAGAAGGGAACAUGAGGAUCACCCAUGUUACCUCACCUGGUGACGGAACUCCAAGUUCAGGAUAUCUCGAACGGU”, the “apparent Kd” value was determined as 5.23 nM under setting [1] and 6.51 nM under setting [2].

For “UGGACGGGAGGAUAUACAUGAGGAUCACCCAUGUAAAAUUGUAUAAUAUAUAGUUCGUGUAGAAGGUUUGUUUU”, the “apparent Kd” value reads like this: under setting [1], 49.6 nM; under setting [2], 44.7 nM.

In the case of “ACAUCGACAGGAUAUACGUGAGUGGAAAAAGUAUGUCCACUACAUGAGGAUCACCCAUGUAGAAGGGUCGAUGA”, the “apparent Kd” value reads like this: under setting [1], 16.2 nM; under setting [2], 15 nM.

As to “GUAGAGUCAGGAUAUACAAAACCAUCGAUAGAUGGAUCCAUACAUGAGGAUCACCCAUGUAGAAGGGACUCUAC”, the “apparent Kd” value worked out at 20.3 nM under setting [1] and 21.5 nM under setting [2].

Take “GGGUUUGGAGGAUAUACAAUGGGUUUGGGAAACCGGGCCCUACAUGAGGAUCACCCAUGUAGAAGGCCGGGCCC”: the “apparent Kd” value under setting [1] turned out to be 14.8 nM and the “apparent Kd” value under setting [2] is 15.8 nM.

With “ACAUGAGGAUCACCCAUGUAAUGAUGGGUACUAUAUUAUUCGUAGGAUAUCGUUGUUAGUUUGUUCGAGAAGGACGUUUGCCUU”, the “apparent Kd” value is, setting by setting: under setting [1], 1220 nM; under setting [2], 1200 nM.

As for “UGUGUUAUCGGAGGAUAUCGAUAUCAAACAUGAGGAUCACCCAUGUUGAGGAUCACCCAUGUUCACGAGAAGGCCGGCGUACUC”, the “apparent Kd” value is, setting by setting: under setting [3], 112 nM; under setting [4], 194 nM.

For “GGACGUCACAUUUACAUGAGGAUCACCCAUGUCUCUUGACAUGAGGAUAUGGAUCCUAAUUGGAUCCAGAAGGCAUGGACGUCC”, the “apparent Kd” value reads like this: under setting [3], 1130 nM; under setting [4], 153 nM.

For “UGCUACAUGAGGAUCACCCAUGUAAUGUGGGAAUCGUUAGGACAGGAUAUGAUUGUAUUGUUUUUUCAGAAGGGUCAUUACUUU”, the “apparent Kd” value is 302 nM under setting [1] and 303 nM under setting [2].

Consider “UGGUAACAUGAGGAUCACCCAUGUCAAGAGAAUCAAGGAUAUGGUAAGUAAUAAGAGAAUCUAGAAGGUGAAGUUG”, for which the “apparent Kd” value amounted to 96.2 nM under setting [3] and 69.1 nM under setting [4].

As to “AACGAUCUAGGAUAUACAUGAGGAUCACCCAUGUAAGAGCCCGAACCGGGCUCCCUCUGUAGAAGGAGGUCAAA”, the “apparent Kd” value reads like this: under setting [1], 32.7 nM; under setting [2], 40.3 nM.

On to “CGCAAGUAUACAUGAGGAUCACCCAUGUAAGAUAGGGUAAUCAGAAGGUACAAUUAGAGAUAGAGUAAGGAUAUGAAAUUUGCG”, for which the “apparent Kd” value under setting [3] was found to be 358 nM and the “apparent Kd” value under setting [4] worked out at 94.5 nM.

Take “GCACAUGAGGAUCACCCAUGUCGGGAGGAUAUCUAGGCUGGGCGAUGCUAGGGCGGCCUCUGCUUAGAGAAGGCCCAUAAAAUC”: the “apparent Kd” value is, setting by setting: under setting [3], 197 nM; under setting [4], 33.4 nM.

As to “GCCUCACAUGAGGAUCACCCAUGUCAGGAUAUCUAAGGCGAAGUGCAAGCACCUCGUGAGAGAAGGGACGUCAA”, the “apparent Kd” value reads like this: under setting [1], 23.2 nM; under setting [2], 47.6 nM.

Turning to “CUAGUACAUGAGGAUCACCCAUGUCAGGAUAUUGGAUAUGACAUGGAAAACAUGUUAACAAGAAGGGACUAUAG”, the “apparent Kd” value runs as follows: under setting [1], 245 nM; under setting [2], 209 nM.

As for “UGGUACAUGGGAGGAUAUGGGACAUGAGGAUCACCCAUGUGAAAAUUAAAUAUGCCGAUAGGCAACUAGAAGGCCCAUGUACCU”, the “apparent Kd” value runs as follows: under setting [3], 33.1 nM; under setting [4], 15.4 nM.

As for “CUUUCGUGAGGAUAUGUGGCUUCGAUCGUGAAAUCGAGGCUACAGAAGGCACAUGAGGAUCACCCAUGUUCCUC”, the “apparent Kd” value under setting [1] was 34.3 nM and the “apparent Kd” value under setting [2] was found to be 410 nM.

For “AUCUACCUAGGAUAUACAUGAGGAUCACCCAUGUACAGUUUCAACUAGGGAAACACACGUAGAAGGAGGUAGAU”, the “apparent Kd” value reads like this: under setting [1], 13.6 nM; under setting [2], 32.6 nM.

Consider “UUUUAACAUGAGGAUCACCCAUGUGAGGAUAUCGAAAUUUAUAUUUAUAUUAAUAAAUCGAGAAGGCACAUUUU”, for which the “apparent Kd” value reads like this: under setting [1], 117 nM; under setting [2], 117 nM.

For “AGUUAAUAUCGAGGAUAUCCUCAUAGACAUGAGGAUCACCCAUGUUAACAUGGAGAAGGCGAUAUUAACAGCAUGUUACAUGCA”, the “apparent Kd” value under setting [3] was determined as 231 nM and the “apparent Kd” value under setting [4] is 26.8 nM.

For the sequence “CCUGCACAUGAGGAUCACCCAUGUCAGGAUAUCUCGCCGUGUGGAGCAACACGGUAUAAGAGAAGGGACACGGG”, the “apparent Kd” value by setting is: under setting [1], 28.7 nM; under setting [2], 25.7 nM.

“GAAUAAUUGAUCCAAUUUUACAACAUGAGGAUCACCCAUGUGCAGGAUAUCGUGAAAGUUAAAUACGAGAAGGGCAAGAACUGU”: the “apparent Kd” value under setting [1] is 220 nM and the “apparent Kd” value under setting [2] stood at 344 nM.

“GGAUAGGACAGAGGAUAUACGUGCUAGAGAUACUAGCAAAAUUUCCUCACAUGAGGAUCACCCAUGUAGAAGGCUGUCCGAUCG”: the “apparent Kd” value under setting [1] is 14.6 nM and the “apparent Kd” value under setting [2] turned out to be 323 nM.

On to “GUCAGCUCGUCAGGAUAUACAUGAUAGAUCGAUUAAUUAAUUAAUUUAACAUGAGGAUCACCCAUGUAGAAGGGACGAGCUGAC”, for which the “apparent Kd” value amounted to 80.1 nM under setting [1] and 71.9 nM under setting [2].

For “UCACUUCGUGAGGAUAUGCAAGGACUAUGACUGGUAGAAGGCACGACAUGAGGAUCACCCAUGUCUGUGGGUCC”, the “apparent Kd” value under setting [1] is 17 nM and the “apparent Kd” value under setting [2] amounted to 18.3 nM.

On to “UUAUUAUAUGUAGGAUAUGCAUAUUAUUAUUAUGCAGAAGGACAUGAGGAUCACCCAUGUAUAUUAUUAUUAUAUGUUAUAUAU”, for which the “apparent Kd” value worked out at 25.5 nM under setting [1] and 36.9 nM under setting [2].

Turning to “AAUUUAAUACAUGAGGAUCACCCAUGUAAAUUAAUUAAGAUCUAGGAUAUCAGCUCGAAUAGAGCUGAGAAGGAGAUCACAUGU”, the “apparent Kd” value reads like this: under setting [3], 17.4 nM; under setting [4], 15.1 nM.

For “AAAGAGCGAGGAUAUACAUGAGGAUCACCCAUGUGAAGAUGCAUGGUCUGAACGUCUGGUAGAAGGCGUAUGAA”, the “apparent Kd” value by setting is: under setting [1], 161 nM; under setting [2], 182 nM.

Take “GCCUUAUCGGUCAGGAUAUACACCCGUCACUUCUUGUAGAAGGGACAUGAGGAUCACCCAUGUACAUUACAUUG”: the “apparent Kd” value is, setting by setting: under setting [1], 313 nM; under setting [2], 177 nM.

Take “AUUAUGUAAGGAUAUCUUACAUGUGACUUCGGUCACUGUCAAGAGAAGGUACAUGAGGAUCACCCAUGUAUGAC”: the “apparent Kd” value by setting is: under setting [1], 14 nM; under setting [2], 16.3 nM.

On to “AUCAGCUCGUCAGGAUAUACGUCACUGCGACAGCAGUGUGGUAAGAUCACAUGAGGAUCACCCAUGUAGAAGGGACGAGCUGAU”, for which the “apparent Kd” value is 14.2 nM under setting [1] and 297 nM under setting [2].

Take “AUUCAGUCAGGAUAUCGUUAAUUUAAUUGUUUGUUUUAGUUCGAGAAGGGACAUGAGGAUCACCCAUGUACUUU”: the “apparent Kd” value is, setting by setting: under setting [1], 20.2 nM; under setting [2], 19.3 nM.

“AAUUAACAUGAGGAUCACCCAUGUGAGGAUAUGGUAUUAUUUGGACAGUUAUGAUAUACCAGAAGGCACAAAUA”: the “apparent Kd” value by setting is: under setting [1], 32.6 nM; under setting [2], 45.9 nM.

As for “GCGGUACAUGAGGAUCACCCAUGUCAGGAUAUCCGCUGUUUGUUAAUAAACAGGCGGUGGAGAAGGGACUUCGC”, the “apparent Kd” value by setting is: under setting [1], 34.9 nM; under setting [2], 36.7 nM.

Turning to “CUGUACAUAUCAGGAUAUCUAUUUCCUACAUGAGGAUCACCCAUGUAGGUGAUCACCCAAGUAAAGGAGAAGGGAUAUGUAUAG”, the “apparent Kd” value by setting is: under setting [3], 66.4 nM; under setting [4], 23.7 nM.

On to “AAUUCACAUGAGGAUCACCCAUGUCAGGAUAUGGUUUCACUUUUUUCUUUUCUUGAUUCCAGAAGGGACAGCUA”, for which the “apparent Kd” value is 77.3 nM under setting [1] and 68.5 nM under setting [2].

For “GCGAUUUUGUAGAAGGUACGUUAUAAGACAAUGUAAGGAUAUACUGACAUGAGGAUCACCCAUGUAUAAAUAGUUAACAGUCGC”, the “apparent Kd” value is, setting by setting: under setting [3], 8.89 nM; under setting [4], 6.68 nM.
